Test [1] concerns the target T1, Tyrosine-protein phosphatase non-receptor type 1 (Homo sapiens, UniProt P18031).
T1 sequence (P18031 whole entry): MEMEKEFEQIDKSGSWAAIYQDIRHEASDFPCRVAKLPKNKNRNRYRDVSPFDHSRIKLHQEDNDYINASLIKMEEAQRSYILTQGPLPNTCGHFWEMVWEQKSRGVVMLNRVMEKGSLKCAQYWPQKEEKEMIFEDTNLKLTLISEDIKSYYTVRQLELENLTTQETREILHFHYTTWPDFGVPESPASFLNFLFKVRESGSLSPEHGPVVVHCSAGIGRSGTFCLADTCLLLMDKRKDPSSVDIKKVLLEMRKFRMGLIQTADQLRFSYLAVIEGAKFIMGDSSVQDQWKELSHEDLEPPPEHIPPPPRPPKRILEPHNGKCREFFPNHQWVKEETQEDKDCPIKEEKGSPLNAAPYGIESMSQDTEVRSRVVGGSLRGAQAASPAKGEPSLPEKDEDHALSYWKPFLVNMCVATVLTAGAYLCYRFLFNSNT
The test is described as follows: Inhibitory Activity against Recombinant Human PTP1. The gist of the method: (§1)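 GST-fusion enzyme (Cdc25B₂, VHR) or human recombinant PTP1B, with O-methyl fluorescein phosphate as substrate in a miniaturized microtiter format. After 60 min at ambient temperature, product fluorescence was read (excitation 485/20, emission 530/30). IC50 values were taken from concentration–response data.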

Test [2] has as its target Dual specificity protein phosphatase 3 (Homo sapiens, UniProt P51452). Put plainly: Inhibitory Activity against Recombinant Human VHR. The method, boiled down:
as §1

In test [3] the target is T2, M-phase inducer phosphatase 2 (Homo sapiens, UniProt P30305).
T2 sequence (P30305 whole entry): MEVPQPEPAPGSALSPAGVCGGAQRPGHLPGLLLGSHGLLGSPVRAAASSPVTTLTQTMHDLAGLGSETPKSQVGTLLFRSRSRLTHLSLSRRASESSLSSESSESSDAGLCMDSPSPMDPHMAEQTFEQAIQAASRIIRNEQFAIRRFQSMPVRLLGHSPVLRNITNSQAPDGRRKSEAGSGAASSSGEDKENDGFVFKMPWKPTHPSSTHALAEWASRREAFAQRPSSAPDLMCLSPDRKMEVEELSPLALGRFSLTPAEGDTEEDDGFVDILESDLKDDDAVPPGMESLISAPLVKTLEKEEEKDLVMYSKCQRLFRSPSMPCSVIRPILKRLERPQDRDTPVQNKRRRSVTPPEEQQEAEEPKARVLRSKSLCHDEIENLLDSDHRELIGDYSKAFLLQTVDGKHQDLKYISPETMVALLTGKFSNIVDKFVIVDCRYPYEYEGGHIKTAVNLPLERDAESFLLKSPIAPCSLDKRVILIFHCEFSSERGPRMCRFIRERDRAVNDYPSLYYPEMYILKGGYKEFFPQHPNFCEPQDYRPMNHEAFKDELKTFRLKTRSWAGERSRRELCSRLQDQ
The test is described as follows: Inhibitory activity against recombinant human cell division cycle 25B. The method, boiled down:
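GST-fusion enzyme (Cdc25B₂, VHR) or human recombinant PTP1B, with O-methyl fluorescein phosphate as substrate in a miniaturized microtiter format. IC50 values were taken from concentration–response data.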

Chain of Dual specificity protein phosphatase 3 (P51452 whole entry): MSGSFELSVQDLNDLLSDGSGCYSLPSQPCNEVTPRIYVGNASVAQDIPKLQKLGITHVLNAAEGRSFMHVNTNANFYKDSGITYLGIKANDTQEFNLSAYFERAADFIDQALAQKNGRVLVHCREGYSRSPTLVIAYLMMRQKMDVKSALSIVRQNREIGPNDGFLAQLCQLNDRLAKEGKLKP

As for `O=C1C(Cl)=C(Cl)C(=O)c2ncccc21`, the half-inhibitory concentration (IC50) (commonly the concentration that inhibits the measured activity by half) in test [1] is above 10 µM; in test [2], above 10 µM; in test [3], 4.6 µM.
For `O=C1C(Cl)=C(Cl)C(=O)c2cnccc21`, the IC50 in test [1] was above 10 µM; in test [2], above 10 µM; in test [3] it was 1.5 µM.
In the case of `CC(/N=C1\C=C(O)c2cccnc2C1=O)C(O)c1ccccc1` (centres undefined), the figures for the concentration for half-maximal inhibition (IC50) in test [1], in test [2] and in test [3] were above 100 µM, 16 µM and 0.51 µM, respectively.
For `O=C1C(Cl)=C(NCCN2CCOCC2)C(=O)c2ncccc21`, the figures for the IC50 in test [1] and in test [2] were above 100 µM and 4 µM, respectively.
With `O=C1/C(=N/CCc2cc(Br)c(O)c(Br)c2)C=C(O)c2cccnc21`, the half-inhibitory concentration (IC50) worked out at 8 µM in test [1], 8.5 µM in test [2] and 0.64 µM in test [3].
Turning to `O=C1C(Cl)=C(Cl)C(=O)c2ncncc21`, the results for the IC50 in test [1], in test [2] and in test [3] were above 10 µM, above 10 µM and 4.8 µM, respectively.
On to `O=C1/C(=N\C(Cc2c[nH]c3ccccc23)C(=O)O)C(Cl)=C(O)c2cccnc21` (centres undefined), for which the IC50 in test [1] is above 10 µM; in test [2] it was above 10 µM; in test [3], 16 µM.
For the compound `O=C1C(NCCN2CCOCC2)=C(Cl)C(=O)c2ncccc21`, the figures for the IC50 in test [1], in test [2] and in test [3] were above 10 µM, above 10 µM and 0.82 µM, respectively.
With `CC(/N=C1\C=C(O)c2ncccc2C1=O)C(O)c1ccccc1` (centres undefined), the figures for the IC50 in test [1], in test [2] and in test [3] were above 10 µM, above 10 µM and 0.67 µM, respectively.
`O=C1C(Cl)=C(NCCN2CCOCC2)C(=O)c2cnncc21`: the IC50 in test [1] was 9.8 µM; in test [2] it was 1.1 µM; in test [3] it was 0.43 µM.
The matching figures for `COc1cc(CC/N=C2\C=C(O)c3cccnc3C2=O)ccc1O`: above 100 µM, 17 µM and 0.45 µM.
For `O=C1C(Cl)=C(NC2CCc3ccccc32)C(=O)c2ncccc21` (centres undefined), the IC50 in test [3] was determined as 0.3 µM.
With `O=C1C(Cl)=C(N2CCN(CCOCCO)CC2)C(=O)c2ncccc21`, the concentration for half-maximal inhibition (IC50) in test [1] is above 10 µM; in test [2] it was above 10 µM; in test [3], 0.9 µM.
Take `COC(=O)c1nc(-c2ccc3c(n2)C(=O)C(=N)C(OC)=C3O)c(N)c(-c2ccc(OC)c(OC)c2O)c1C`: the IC50 in test [1] was 8.7 µM; in test [2], 5.1 µM; in test [3], 0.37 µM.
With `CCCCCCOc1ccc(NC2=C(Cl)C(=O)c3cccnc3C2=O)cc1`, the half-maximal inhibitory concentration (IC50) was above 10 µM in test [1], above 10 µM in test [2] and 0.93 µM in test [3].
`O=C1C=CC(=O)c2ncccc21`: the IC50 is above 10 µM in test [1], above 10 µM in test [2] and 3 µM in test [3].
Take `O=C1C(Cl)=C(NCCc2c[nH]c3ccccc23)C(=O)c2ncccc21`: the IC50 in test [1] is above 10 µM; in test [2], above 10 µM; in test [3], 5.1 µM.
On to `O=C1C(Cl)=C(Cl)C(=O)c2cnncc21`, for which the IC50 in test [1] was above 10 µM; in test [2], above 10 µM; in test [3] it was 8.9 µM.
In the case of `O=C1C(Cl)=C(NCCN2CCOCC2)C(=O)c2cnccc21`, the half-maximal inhibitory concentration (IC50) in test [1] was above 10 µM; in test [2], above 10 µM; in test [3] it was 0.59 µM.

The values above are taken from ChEMBL document CHEMBL1134280, “Discovery and biological evaluation of a new family of potent inhibitors of the dual specificity protein phosphatase Cdc25” (J Med Chem, 2001).
